ABCB6 inh 2: blocks the human ABCB6 transporter; Q9NP58; K562-ABCB6 porphyrin accumulation, flow cytometry, 1 h; stronger effect = lower value; fluorescence ratio to DMSO, % at 10 µM; 0.19% of 360,000 active; AID 602162;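 active means fluorescence ratio to DMSO below 75%, the collection mean minus 3 SD; inconclusive means too few cells collected in the well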;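 further: signal is porphyrin accumulated inside mitochondria; lower ratio means ABCB6 inhibition with less porphyrin fluorescence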
Target sequence (Q9NP58 whole entry, looked up): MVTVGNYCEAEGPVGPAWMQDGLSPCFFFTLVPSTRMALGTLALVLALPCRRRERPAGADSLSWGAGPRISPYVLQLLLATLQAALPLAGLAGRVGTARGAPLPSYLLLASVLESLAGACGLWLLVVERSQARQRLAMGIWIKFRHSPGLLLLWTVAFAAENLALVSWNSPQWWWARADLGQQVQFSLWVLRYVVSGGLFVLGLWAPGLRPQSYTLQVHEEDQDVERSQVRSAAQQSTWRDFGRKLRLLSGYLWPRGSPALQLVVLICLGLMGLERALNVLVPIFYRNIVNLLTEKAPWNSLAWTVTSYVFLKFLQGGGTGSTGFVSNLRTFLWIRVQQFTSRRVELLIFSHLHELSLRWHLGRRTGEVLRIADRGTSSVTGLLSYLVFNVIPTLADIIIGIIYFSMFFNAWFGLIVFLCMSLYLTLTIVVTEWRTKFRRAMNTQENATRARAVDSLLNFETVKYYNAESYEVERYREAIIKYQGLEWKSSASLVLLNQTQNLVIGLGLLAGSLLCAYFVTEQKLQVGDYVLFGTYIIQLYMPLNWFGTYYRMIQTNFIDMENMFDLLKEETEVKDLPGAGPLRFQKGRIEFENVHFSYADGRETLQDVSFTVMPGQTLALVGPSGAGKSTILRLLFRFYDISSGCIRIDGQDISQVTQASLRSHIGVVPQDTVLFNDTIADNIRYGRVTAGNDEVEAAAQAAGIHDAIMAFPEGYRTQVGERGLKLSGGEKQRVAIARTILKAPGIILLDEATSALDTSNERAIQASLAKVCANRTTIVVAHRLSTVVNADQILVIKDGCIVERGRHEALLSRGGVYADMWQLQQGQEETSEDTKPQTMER
Xi reactivation: activators of X-chromosome reactivation in mouse fibroblasts | XiGFP mouse fibroblasts, % GFP-positive cells imaging, 3 d; cells co-treated with 5-aza-dC sensitizer; scaled so ellipticine positive control = 100% | activation, % at 7.58 µM | 0.055% of 360,000 active | AID 743238;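 active means mean normalized replicate activation at least 10% and every replicate at or above 10%; inconclusive means only one of the two criteria met; inactive means mean below 10% and not all replicates reach 10%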
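Material: XiGFP fibroblasts, SV40-immortalized. Buffer or medium: DMEM plus 5-aza-dC sensitizer. Compound: single concentration per compound, delivered by pin transfer. Times: 3 days compound exposure. Controls: ellipticine 6 µM.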
Myeloid diff MLP: promotes myeloid progenitor differentiation. ER-HoxA9 myeloid progenitors, lysozyme-GFP differentiation, flow cytometry. calls only at 10 µM. 1% of 360,000 active. AID 624256;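 active means normalized GFP-positive differentiation at or above the plate's own cutoff, the solvent-only control mean plus 3 SD; inconclusive means no clear call, values can overlap the other calls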;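 further: cells exposed to compound for four days before flow analysis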
ABCB6 inh CP1: blocks the human ABCB6 transporter | K562-ABCB6 porphyrin accumulation, flow cytometry, 1 h; stronger effect = lower value | shares compounds with ABCB6 inh 2 | 700 tested, under 10 active | ratio response (% of DMSO), % at 10 µM | AID 602430;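 active means repeat-averaged ratio response below 75% of DMSO, the collection mean minus 3 SD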;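 further: median porphyrin fluorescence at 575 nm with 488 nm excitation from mitochondria; lower ratio means less porphyrin signal so ABCB6 inhibition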
Myeloid diff CP1: myeloid differentiation induction. shares compounds with Myeloid diff MLP. ER-HoxA9 myeloid progenitors, GFP/Mac1 double-positive flow. calls only. 2% of 2,300 active;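 active means share of green or green-and-red cells above 9 and 9% in run 1 or 4 and 3% in run 2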
GFP autofluor: flagged as fluorescent in myeloid differentiation counter-screen. shares compounds with Myeloid diff MLP. ER-HoxA9 myeloid progenitors, no estrogen, GFP autofluorescence flow cytometry; vehicle wells 0%, positive control 100%. fluorescence response, % (test concentration not listed). 7.4% of 2,300 active;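 active means over 5% cells positive for green fluorescent reporter, or over 2% positive for both it and APC stain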
Numbers stand for hits; . = inactive; ? = inconclusive; / = no result shown; + = active, no number. Many of the other results were omitted from the sample, so hits are more common in it than they were.

SMILES | ABCB6 inh 2 | Xi reactivation | Myeloid diff MLP | ABCB6 inh CP1 | others
O=C(C1CCC1)N1CCC(c2nc3c(nnn3Cc3c(F)cccc3Cl)c(=O)[nH]2)CC1 | . | / | . | /
Cc1ccc(NC(=O)Nc2ccc3c(c2)OCO3)nc1 | . | . | . | /
O=c1cc(CSc2nnnn2-c2ccccc2)nc2nc[nH]n12 | 64 | / | . | .
CC[C@]12c3[nH]c4ccc(Cl)cc4c3CCN1C(=O)[C@@H](CC(=O)NCCc1ccccn1)C[C@@H]2C(=O)N1CCN(C(=O)C2CC2)CC1 | . | . | . | / | Myeloid diff CP1=.;GFP autofluor=.
CC(C)NC(=O)N1CC2(C1)[C@@H](c1ccccc1)[C@@H](CO)N2C(=O)C1CCCCC1 | / | . | / | /
COc1ccccc1-c1ccc([C@@H]2[C@@H](CO)N3CCCCN(C(=O)CN4CCOCC4)C[C@@H]23)cc1 | / | . | / | /
COc1ccccc1N(O)C1CC(=O)N(c2ccc(F)cc2)C1=O (stereo not given) | . | / | . | / | Myeloid diff CP1=.;GFP autofluor=.
O=c1cc(CO)oc(CN2CCN(c3ccccc3)CC2)c1O | 73 | / | . | .
Cc1noc(C)c1NC(=O)Nc1ccc2c(c1)C(=O)N([C@H](C)CO)C[C@H](C)[C@@H](CN(C)C(=O)Nc1ccc(F)cc1)OCCCC[C@H](C)O2 | / | . | / | /
CCN(Cc1ccccc1)C(=O)C1CCN(Cc2ccc(SC)cc2)CC1 | . | . | . | /
CCOC(=O)c1nc2cc3n(c(C)c-2c1C)C(C)C(C)=C3C (stereo not given) | . | / | . | /
C[C@H]1CCCCO[C@@H](CN(C)CC2CCCCC2)[C@@H](C)CN([C@@H](C)CO)C(=O)c2cc(NC(=O)Nc3ccccc3)ccc2O1 | / | . | / | /
Cc1ccc(S(=O)(=O)Nc2ccc3c(c2)C(=O)N([C@H](C)CO)C[C@@H](C)[C@H](CN(C)C(=O)Nc2ccc(F)cc2)OCCCC[C@H](C)O3)cc1 | / | . | / | /
CCOC(=O)c1sc(NC(=O)CCN2C(=O)c3ccccc3C2=O)c(C(=O)OCC)c1C | . | . | . | /
C[C@@H]1CN([C@@H](C)CO)C(=O)c2cccc(NC(=O)c3ccc(-c4nccs4)cc3)c2O[C@H]1CN(C)S(=O)(=O)c1ccc(F)cc1 | / | . | / | /
CC1(C)Oc2ccc3ccc(=O)oc3c2C[C@H]1O | 68.0 | . | . | .
Cc1c(C(=O)Nc2ccc(OC(F)(F)F)cc2)sc2nc3n(c(=O)c12)CCC3 | 66 | / | . | .
Cc1ccc(NC(=S)Nc2cccc3cnccc23)cc1C | . | . | . | / | Myeloid diff CP1=.;GFP autofluor=.
COc1ccc(-c2cnc(N)nc2-c2ccc(OC)cc2O)cc1 | 73 | / | . | .
c1ccc(Cn2nnc3c(N4CCCC4)ncnc32)cc1 | . | / | + | / | Myeloid diff CP1=.;GFP autofluor=.
Cc1ccc(C(C(=O)NC2CCCC2)N(C(=O)Cc2cccs2)c2cccc(C)c2C)o1 (stereo not given) | . | / | . | / | Myeloid diff CP1=.;GFP autofluor=.
CO[C@@H]1CN(C)C(=O)c2ccc(NC(=O)CC(F)(F)F)cc2OC[C@@H](C)N(C(=O)c2ccccc2F)C[C@@H]1C | / | . | / | /
Cc1ccc2cc3c(N)c(C(=O)Nc4c(C)[nH]c(=O)[nH]c4=O)sc3nc2c1 | . | ? | . | /
CC(=O)N(C[C@H]1N[C@H](CO)[C@H]1c1ccc(-c2ccc(F)cc2)cc1)C(C)C | / | . | / | /
C[C@@H]1CN([C@H](C)CO)C(=O)c2cc(C#CCN(C)C)cnc2O[C@@H]1CN(C)Cc1ccccn1 | / | . | / | /
SMILES | ABCB6 inh 2 | Xi reactivation | Myeloid diff MLP | ABCB6 inh CP1 | others
Cc1cc2ccccc2n2c(SCC(=O)Nc3ccc(S(=O)(=O)N4CCC(C)CC4)cc3)nnc12 | 68.0 | . | . | .
CCN1CCc2c(sc(NC(=O)c3ccc(S(=O)(=O)N(C)CC4CCCO4)cc3)c2C(N)=O)C1 (stereo not given) | . | . | . | /
Cc1cc(NC(=O)CSc2nnc(-c3ccncc3)n2Cc2ccccc2)n(-c2ccccc2)n1 | . | . | . | /
Cn1nc(C(=O)Nc2cccc(S(N)(=O)=O)c2)c2ccccc2c1=O | . | / | . | /
COc1ccccc1CN(C(=O)Cc1cccs1)C(C(=O)NC1CCCC1)c1ccncc1 (stereo not given) | . | / | . | / | Myeloid diff CP1=.;GFP autofluor=.
Cc1nc2c(C(=O)N3CCCC3)cnn2c(C)c1Cc1c(F)cccc1Cl | . | / | . | .
Cc1ccccc1-c1cnc2c(c1)C(=O)N([C@@H](C)CO)C[C@@H](C)[C@H](CN(C)Cc1cncnc1)O2 | / | . | / | /
COc1cc2[nH]c(=O)n(CCC(=O)N3CC=C(c4ccccc4)CC3)c(=O)c2cc1OC | . | / | . | /
CN1C(=O)c2cc(NC(=O)c3cncs3)ccc2OC[C@H]2O[C@@H](CC(=O)NCC3CC3)CC[C@@H]21 | / | . | / | /
Cc1ccccc1NC(=S)Nc1ccccn1 | . | . | . | / | Myeloid diff CP1=.;GFP autofluor=.
COc1cc(-c2cc3nc(NCCc4ccc(S(N)(=O)=O)cc4)ccn3n2)cc(OC)c1OC | 60.0 | . | . | .
O=c1c(C(c2ccc(Br)cc2)c2c(O)nc3n(c2=O)CCS3)c(O)nc2n1CCS2 | 74.0 | . | . | .
CO[C@H]1CN(C)C(=O)c2cc(NC(=O)C3CC3)ccc2OC[C@@H](C)N(Cc2ccncc2)C[C@H]1C | / | . | / | /
COc1ccccc1OCc1nnc(SCC(=O)c2cc(Cl)ccc2OC)o1 | 68.0 | / | . | .
O=c1c2ccccc2nc(CSc2nnnn2-c2ccccc2)n1-c1ccccc1Cl | . | / | . | /
Cc1ccc(N2C(=O)C(CN3CCCC3)C2c2ccccc2)cc1 (stereo not given) | 73 | . | . | .
O=C(Nc1cccc(F)c1)N1C[C@H]2[C@@H](c3ccccc31)[C@H](CO)N2C(=O)Cc1ccccc1 | / | . | / | /
O=C1/C(=C\c2cccc(O)c2O)SC(=S)N1Cc1ccccc1 | . | . | . | /
C[C@H](CO)N1C[C@H](C)[C@@H](CN(C)C(=O)Nc2ccccc2)Oc2cc(Br)ccc2S1(=O)=O | . | . | . | /
O=C(CN1C(=O)c2cccc3cccc1c23)N1CCN(c2ccc(F)cc2)CC1 | 60.0 | / | . | .
COc1cc(/C=C2/C(=O)NN(c3cccc(C)c3)C2=O)cc([N+](=O)[O-])c1O | . | . | . | /
CN(Cc1ccccc1)Cc1nc2c(c(=O)n(C)c(=O)n2C)n1Cc1ccc(F)cc1 | 63.0 | / | . | .
Cc1cc(C)nc(/N=C(\NC(=O)C(C)(C)C)Nc2ccccc2)n1 | . | . | . | /
COc1ccc(NC(=O)c2c(-c3ccccc3Cl)noc2C)c(OC)c1 | . | / | . | /
Cc1noc(C)c1NC(=O)Nc1ccc2c(c1)C(=O)N([C@@H](C)CO)C[C@@H](C)[C@H](CN(C)C(=O)Nc1cccc3ccccc13)OCCCC[C@@H](C)O2 | / | . | / | /
C[C@H](CO)N1C[C@H](C)[C@H](CN(C)S(C)(=O)=O)Oc2ncc(C#Cc3cccnc3)cc2C1=O | / | . | / | /
C[C@H](CO)N1C[C@H](C)[C@@H](CN(C)S(=O)(=O)c2cn(C)cn2)Oc2ncc(C#CCN(C)C)cc2C1=O | / | . | / | /
O=C(Nc1ccccc1-c1nc2ccccc2[nH]1)c1ccc(S(=O)(=O)N2CCCCC2)cc1 | . | / | . | /
